Two molecules from ChEMBL document CHEMBL4813987, “Membrane active 7-thiazoxime quinolones as novel DNA binding agents to decrease the genes expression and exert potent anti-methicillin-resistant Staphylococcus aureus activity” (Eur J Med Chem, 2021) can be followed below.

For experiment [1], the system named is Pseudomonas aeruginosa. Kind of experiment: Antibacterial activity against Pseudomonas aeruginosa ATCC 27853 assessed as reduction in microbial growth by two fold microdilution method. In kind it is functional.
For experiment [2], the system named is Klebsiella pneumoniae. Put plainly: Antibacterial activity against Klebsiella pneumonia assessed as reduction in microbial growth by two fold microdilution method. In kind it is functional.
In experiment [3] the test system is Staphylococcus aureus. Put plainly: Antibacterial activity against Staphylococcus aureus assessed as reduction in microbial growth by two fold microdilution method. The experiment is classed as functional. The method in brief:
(§1)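 MIC determined by the standard two-fold broth micro-dilution assay, with norfloxacin and ciprofloxacin as reference agents.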

Experiment [4] relates to Staphylococcus aureus. Kind of experiment: Antibacterial activity against Staphylococcus aureus ATCC 29213 assessed as reduction in microbial growth by two fold microdilution method. The experiment is classed as functional.
Experiment [5] has as its system Staphylococcus aureus. Put plainly: microbe, parasite or virus in culture. To be noted: ATCC 25923.
Experiment [6] has as its system Klebsiella pneumoniae. Put plainly: Antibacterial activity against Klebsiella pneumonia in presence of (E)-1-cyclopropyl-6-fluoro-7-(4-(2-((2-methoxy-2-oxoethoxy)imino)-2-(thiazol-2-yl)ethyl)piperazin-1-yl)-4-oxo-1,4-dihydroquinoline-3-carboxylic acid (reference value: 2 ug/ml).
Experiment [7] relates to Staphylococcus aureus. Put plainly: Antibacterial activity against Staphylococcus aureus ATCC 25923 assessed as reduction in microbial growth by two fold microdilution method. In kind it is functional.
The subject of a further experiment is Enterococcus faecalis. Put plainly: Antibacterial activity against Enterococcus faecalis assessed as reduction in microbial growth by two fold microdilution method. The experiment is classed as functional.
The test system of experiment [8] is Staphylococcus aureus. Put plainly: Antibacterial activity against methicillin-resistant Staphylococcus aureus assessed as reduction in microbial growth by two fold microdilution method. In kind it is functional. The method in brief:
as §1

The subject of experiment [9] is Staphylococcus aureus. Kind of experiment: microbe, parasite or virus in culture.
Experiment [10] concerns Pseudomonas aeruginosa. Kind of experiment: Antibacterial activity against Pseudomonas aeruginosa assessed as reduction in microbial growth by two fold microdilution method. In kind it is functional.
In experiment [11] the test system is Escherichia coli. Kind of experiment: Antibacterial activity against Escherichia coli ATCC 25922 assessed as reduction in microbial growth by two fold microdilution method. The experiment is classed as functional.
The test system of another experiment is Acinetobacter baumannii. Put plainly: Antibacterial activity against Acinetobacter baumannii assessed as reduction in microbial growth by two fold microdilution method. In kind it is functional.
The subject of experiment [12] is Escherichia coli. Kind of experiment: Antibacterial activity against Escherichia coli assessed as reduction in microbial growth by two fold microdilution method. The experiment is classed as functional.
In experiment [13] the test system is Staphylococcus aureus. Put plainly: Antibacterial activity against methicillin-resistant Staphylococcus aureus assessed as reduction in bacterial growth at 50 to 300 ug/ml measured after 14 passages. In kind it is functional, organism-based. To be noted: dose 50-300 µg/ml.
Experiment [14] relates to Staphylococcus aureus. Kind of experiment: Potency index, ratio of norfloxacin MIC to test compound MIC for antibacterial activity against methicillin-resistant Staphylococcus aureus assessed as reduction in microbial growth by two fold microdilution method. The experiment is classed as functional.

Values after ≈ are worked out from the molar mass of the structure shown. Active and inactive are the calls of the source. No cut-off for these calls is given here.

Take `O=C(O)c1cn(C2CC2)c2cc(N3CCNCC3)c(F)cc2c1=O` [CIPROFLOXACIN]: the MIC turned out to be 1 µg/mL in the experiment on Pseudomonas aeruginosa [1]; 2 µg/mL with Klebsiella pneumoniae [2]; 2 µg/mL in the experiment with Staphylococcus aureus [3]; 0.5 µg/mL in the experiment on Staphylococcus aureus [4]; 1 µg/mL (≈ 3.02 µM) against Staphylococcus aureus [5]; 0.125 µg/mL in the experiment with Klebsiella pneumoniae [6]. Also, the MIC in the experiment with Staphylococcus aureus [7] was 2 µg/mL; with Enterococcus faecalis, 2 µg/mL; in the experiment on Staphylococcus aureus [8], 8 µg/mL; with Staphylococcus aureus [9] it was 2 µg/mL (≈ 6.04 µM).

Regarding `C=CCO/N=C(\CN1CCN(c2cc3c(cc2F)c(=O)c(C(=O)O)cn3CC)CC1)c1nccs1`, the MIC in the experiment on Pseudomonas aeruginosa [1] amounted to 4 µg/mL; in the experiment on Pseudomonas aeruginosa [10], 0.25 µg/mL; in the experiment with Klebsiella pneumoniae [2] it was 256 µg/mL; in the experiment with Staphylococcus aureus [3], 0.25 µg/mL; with Escherichia coli [11] it was 0.5 µg/mL; with Acinetobacter baumannii, 0.25 µg/mL. The MIC with Staphylococcus aureus [4] was 2 µg/mL; in the experiment with Staphylococcus aureus [7] it was 0.5 µg/mL; with Escherichia coli [12], 0.25 µg/mL; with Enterococcus faecalis, 1 µg/mL; in the experiment with Staphylococcus aureus [8], 0.25 µg/mL. For the same molecule, the outcome in the experiment on Staphylococcus aureus [13] was inactive. Further, in the experiment with Staphylococcus aureus [14], the Ratio is given as 64.
